# The list is not random: actives were taken first. Their share in the collection is about 4.6%.
# TAAR1 agonist – human TAAR1 agonism; CHO RD-HGA16 TAAR1, Fluo-8 calcium fluorescence; vehicle wells 0%, saturating PEA agonist 100%; activation, % at 3 µM; 360,000 compounds, 0.99% hits; AID 624467;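 active means activation above the mean activation of all test compounds in the run plus 3 SD, cut at about 38% in these data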
# Target sequence (Q96RJ0 whole entry, looked up): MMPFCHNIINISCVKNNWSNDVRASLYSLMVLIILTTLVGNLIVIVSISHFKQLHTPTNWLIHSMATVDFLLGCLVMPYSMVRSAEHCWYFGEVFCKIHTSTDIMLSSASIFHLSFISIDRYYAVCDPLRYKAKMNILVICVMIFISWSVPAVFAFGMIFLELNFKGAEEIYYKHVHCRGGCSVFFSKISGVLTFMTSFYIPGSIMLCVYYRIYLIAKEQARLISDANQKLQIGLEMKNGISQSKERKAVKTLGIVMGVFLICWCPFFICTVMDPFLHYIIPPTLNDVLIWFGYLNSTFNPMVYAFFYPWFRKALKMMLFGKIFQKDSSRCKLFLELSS
#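 Signal – calcium-sensitive Fluo-8 signal, excitation 470-495, emission 515-575 nm · System – RD-HGA16 (CHO) cells co-expressing Gα16 and hTAAR1 · Incubation – 17-24 h seeding, 75 min 37 °C dye, 30 min RT · Compound dosing – 3 µM single concentration · Repeats – no replicates (n 1)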
# OX1R antag-1 – human HCRTR1 antagonism | O43613 | CHO/OX1R cells, Fluo-8 calcium fluorescence, orexin A | inhibition, % at 5 µM | 330,000 compounds, 0.43% hits | AID 434989;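 active means inhibition above its plate's threshold, mean inhibition of all tested compounds on the plate plus 3 SD, cut at about 37% in these data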;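 further: 0% = orexin A challenge wells and 100% = SB-334867-A antagonist wells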
# GPR7 antag – blocks human GPR7 receptor signaling | GPR7-expressing cells, fluorescence antagonist assay | 290,000 compounds, 1.1% hits | AID 1861 | inhibition, % at 4.4 µM | P48145; in the data active means inhibition above about 16%, passing the limit was not always enough;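 further: cells stimulated with the agonist NPW; 0% = agonist with vehicle and 100% = vehicle without agonist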
# TAAR1 antag – antagonists of human TAAR1 | Q96RJ0 | inhibition, % at 3 µM | CHO RD-HGA16 TAAR1, Fluo-8 calcium fluorescence, antagonist | AID 624466 | 360,000 compounds, 1.5% hits;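 active means inhibition above a per-plate cutoff, the mean inhibition of test compounds on that plate plus 3 SD, cut at about 49% in these data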;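 further: 0% = DMSO plus EC80 beta-PEA response and 100% = DMSO alone without agonist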
#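 System: RD-HGA16 CHO cells with stable hTAAR1 and Gα16 | Probe or stimulus: EC80 β-phenethylamine stimulus | Dosing: 3 µM, single point | Times: Dye loading 75 min at 37 °C, then 30 min room temperature | Measured by: Fluo-8 calcium-sensitive fluorescence | Read-out basis: % inhibition of agonist calcium response | Replicates: n of 1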
# CHO parental Ca – counter-screen: ATP calcium response change in parental CHO cells. inhibition, % at 5.6 µM. AID 463079. 330,000 compounds, 0.63% hits. parental CHO-K1, ATP-induced calcium, Fluo-8 fluorescence;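 active means inhibition above that plate's mean sample inhibition plus 3 SD, cut at about 26% in these data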;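 further: 0% = ATP-challenged DMSO wells and 100% = DMSO wells without ATP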
#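 Test system: parental CHO cells; detection: calcium-sensitive Fluo-8 fluorescence; evaluation: percent inhibition of calcium signal; also added: ATP as calcium-mobilizing challenge; repeats: one well per compound; control set: ATP-challenged DMSO wells low, unchallenged DMSO wells high; compound: single nominal dose of 5.6 µM per compound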
# OX1R antag-2 – OX1R (human) antagonism | OX1R-expressing cells, FRET antagonist read-out | O43613 | inhibition, % at 6.6 µM | 330,000 compounds, 1.8% hits | AID 485270; in the data active means inhibition mostly above about 38%, no sharp cut-off; inactive means mostly below about 40%;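 further: 0% = agonist challenge alone and 100% = reference antagonist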
# * hit, by the source's call; x = no result given.
SMILES,TAAR1 agonist,OX1R antag-1,GPR7 antag,TAAR1 antag,CHO parental Ca,OX1R antag-2
CC(NC(=O)CSc1nnc(CC(=O)Nc2ccc(Cl)c(Cl)c2)n1C)c1ccccc1 (stereo unspecified),42*,-5,0,44,6,4
Cc1sc2ncnc(NCCc3ccc(S(N)(=O)=O)cc3)c2c1C,6,20,19,24,53*,37
Cc1cccc(N=C2NC(=O)c3cc([N+](=O)[O-])ccc32)c1,-1,0,-4,13,-6,70*
COc1cc(-c2nc3ccccn3c2N)ccc1O,1,-17,4,3,-11,16
COc1cccc(C(=O)C[n+]2cccc3cc(OC)ccc32)c1,4,-17,x,-11,-13,34*
CCC(=O)Nc1nn(CC(C)C)c2nc3ccc(C)cc3cc12,-1,-15,-10,0,-8,9
O=C(Nc1ccccc1O)c1ccccc1O,10,9,-2,0,37*,13
COc1ccc(CCNC(=O)CSc2nnc(-c3ccccc3)c3ccccc23)cc1OC,-3,-14,-3,-16,-27,73*
COCCCNC(=O)/C(C#N)=C/c1c(N2CCN(c3cccc(Cl)c3)CC2)nc2c(C)cccn2c1=O,4,-33,-9,32,-33,8
CCOC(=O)c1ccc(N2CCN(c3ccccc3F)CC2)c(NC(=O)Nc2ccccc2)c1,8,18,19,48,39*,9
CCCCC(=O)Nc1ncc(Br)s1,x,-25,-10,x,-10,14
Cc1ccccc1-n1c(=O)c(C#N)cc2c(=O)n3ccccc3nc21,8,-9,8,6,-12,49*
Cc1c(NC(=O)COC(=O)CSc2ccc(C(N)=O)cc2[N+](=O)[O-])c(=O)n(-c2ccccc2)n1C,7,2,7,-24,-4,71*
CC(=O)Nc1ccc([N+](=O)[O-])cn1,0,-17,4,9,-7,76*
CSCCC(NS(=O)(=O)c1ccc(Cl)cc1)C(=O)OCC(=O)c1c(C)[nH]c2ccccc12 (stereo unspecified),19,79*,12,81*,82*,76*
O=C(Nc1nc2c(s1)CCCC2=O)c1cnccn1,4,-11,-13,11,2,49*
CCCCc1ccc(NC(=O)c2ccc(N(C)S(C)(=O)=O)cc2)cc1,26,10,-1,-21,69*,17
Cc1ccc(CCNC(=O)c2nc(CS(=O)(=O)c3ccc(Cl)cc3)no2)cc1,5,-4,1,57*,0,12
O=C(CCSCc1ccccc1F)NCCc1ccccc1,39*,-3,1,76*,-11,19
O=C(Cc1ccc([N+](=O)[O-])cc1)Nc1cc(C(F)(F)F)cc(C(F)(F)F)c1,2,0,-18,-13,12,8
O=C(O)CCCC(=O)N1CC(=O)Nc2ccccc21,6,-21,2,-18,8,18
Cc1cc(C(=O)NCc2cccs2)ccc1[N+](=O)[O-],5,12,-1,5,-6,51
COc1cc2c(cc1OC)-c1cc3ccc(OC)c(OC)c3c[n+]1CC2,4,-13,x,-19,-3,62*
CC(=O)N/C(=C\c1ccccc1Cl)C(=O)O,10,-7,-10,12,-4,6
Cc1cc(C)c2c(=O)n(CC(=O)NCCCN3CCN(c4ccccc4F)CC3)sc2n1,x,39,2,x,45*,2
SMILES,TAAR1 agonist,OX1R antag-1,GPR7 antag,TAAR1 antag,CHO parental Ca,OX1R antag-2
O=C(NCc1ccccn1)c1ccc([N+](=O)[O-])cc1,0,-14,3,9,-6,31
CCN1/C(=C/c2ccc3cc(C)ccc3[n+]2CC)Sc2ccc3sccc3c21,x,29,x,x,48*,27
O=C(CSc1nc2ncc(Cl)cc2[nH]1)Nc1ccccc1-c1ccccc1,2,21,-9,-1,-19,35*
Cc1ccc(C(C2C(=O)CC(C)(C)CC2=O)C2C(=O)CC(C)(C)CC2=O)s1,x,-18,-11,x,-14,0
CCC(=O)Nc1ccc(NC(=S)NC(=O)c2oc3ccccc3c2C)cc1,6,-25,-9,-25,-6,5
COc1ccc(CCn2c(=N)c(C(=O)NCc3ccco3)cc3c(=O)n4ccccc4nc32)cc1,3,-8,-2,17,2,47*
Cc1ccc(C(=O)c2c3ccc([N+](=O)[O-])cc3[n+]([O-])n2CCC(N)=O)cc1,1,-6,2,-15,-7,62*
C[C@@H]1CN([C@H](C)CO)S(=O)(=O)c2ccc(Br)cc2O[C@@H]1CN(C)Cc1ccc(-c2ccccc2)cc1,1,x,x,-28,x,x
COc1ccc(CCNS(=O)(=O)CCNC(=O)c2ccccc2)cc1,20,-27,x,19,-22,2
C=CC[C@@H](CC(=O)N(CCO)Cc1ccccc1)C(=O)NC[C@@H](OC(=O)[C@@H](CC=C)Cc1ccc(F)cc1)c1ccccc1,13,39,x,69*,-7,7
COC(=O)c1cc(NS(=O)(=O)c2cccc(Cl)c2)ccc1N1CCOCC1,3,-26,-1,-4,-11,26
COCc1[nH]nc2c1C(c1ccc(OC)c(OC)c1)C(C#N)=C(N)O2 (stereo unspecified),8,-8,-9,-3,4,25
CN(C)S(=O)(=O)c1ccc(NC(=O)/C=C/c2ccccc2Cl)cc1,13,-18,-10,4,-12,20
COc1ccccc1N1CCN(C(=O)c2cc(C)oc2C)CC1,9,-18,-6,0,-6,19
O=C(CSc1nc2[nH]ncc2c(=O)[nH]1)NCc1ccccc1,-1,-8,-3,-4,-6,7
COC(=O)c1ccc(C)c(NC(=O)CCSc2ccc(Cl)cc2)c1,10,-28,-1,7,-27,25
O=C(Cn1cnc2cc([N+](=O)[O-])ccc2c1=O)Nc1ccccc1-c1ccccc1,-1,-23,-8,-5,-23,48*
O=C(COc1coc(CN2CCc3ccccc32)cc1=O)Nc1ccccc1,1,-24,x,3,-20,25
Cc1ccc(NC(=O)Cn2sc3nc(C)cc(C)c3c2=O)c(Cl)c1,25,25,-16,-11,46*,4
CCOC(=O)C1CCCN(C(=O)c2ccc3nc(-c4ccc(OC)c(OC)c4)c(-c4ccc(OC)c(OC)c4)nc3c2)C1 (stereo unspecified),1,-20,-6,24,-12,11
COc1ccc(NC(=O)[C@H](C)NC(=O)C2CCN(S(=O)(=O)c3ccc(OC)cc3)CC2)cc1,7,-39,-5,-53,-44,11
CCOc1ccc(CCNC(=O)CS(=O)Cc2nc(-c3ccccc3Cl)oc2C)cc1OCC (stereo unspecified),-1,18,-12,-19,-25,72*
CCOC(=O)/C(C#N)=C\c1ccc(OC)c(OC)c1,-1,-17,-5,19,0,38

# Screening results as filed in PubChem BioAssay.
